Data reported in paper PMC7547215 (Proceedings of the National Academy of Sciences of the …, 2020).
Like-named read-outs stand apart in the source and are kept apart here.

Legend:
[1] = target: murine IRE1 (Mus musculus, UniProt Q9EQY0); assay: Fluorescence-based IRE1 endoribonuclease cleavage assay; assay type: biochemical
[2] = target: T1, porcine RNase L (Sus scrofa, UniProt A5H025); assay: Fluorescence-based RNase L endoribonuclease cleavage assay; assay type: biochemical
T1 sequence (A5H025 1-743): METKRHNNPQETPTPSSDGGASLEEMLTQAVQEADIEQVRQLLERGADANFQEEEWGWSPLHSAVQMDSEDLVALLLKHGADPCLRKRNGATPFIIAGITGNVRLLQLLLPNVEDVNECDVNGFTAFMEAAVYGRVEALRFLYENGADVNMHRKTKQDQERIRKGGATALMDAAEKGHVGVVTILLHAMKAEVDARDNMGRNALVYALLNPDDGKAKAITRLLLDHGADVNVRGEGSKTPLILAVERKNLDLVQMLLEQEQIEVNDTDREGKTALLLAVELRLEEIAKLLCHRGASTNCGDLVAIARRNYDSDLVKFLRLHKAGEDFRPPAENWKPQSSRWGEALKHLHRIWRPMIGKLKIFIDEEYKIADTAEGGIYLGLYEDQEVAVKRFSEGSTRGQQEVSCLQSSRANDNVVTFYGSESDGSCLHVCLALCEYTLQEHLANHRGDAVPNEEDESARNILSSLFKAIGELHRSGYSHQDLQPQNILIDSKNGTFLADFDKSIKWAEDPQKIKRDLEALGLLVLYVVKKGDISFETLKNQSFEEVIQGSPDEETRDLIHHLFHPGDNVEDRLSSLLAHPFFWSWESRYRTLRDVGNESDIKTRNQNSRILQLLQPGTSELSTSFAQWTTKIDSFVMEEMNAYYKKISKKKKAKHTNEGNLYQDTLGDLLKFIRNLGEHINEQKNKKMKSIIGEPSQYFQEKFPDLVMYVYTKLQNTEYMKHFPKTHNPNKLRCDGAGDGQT

[3] = tested on: porcine RNase L H680N; assay: Differential scanning fluorimetry; assay type: binding
[4] = target: Human CK2a (Homo sapiens, UniProt P68400); assay: In vitro inhibition of CK2α kinase activity; assay type: biochemical
[5] = target: T1, porcine RNase L; assay: BODIPY-ATP fluorescence polarization binding/competition assay
[6] = target: glycogen phosphorylase b; conditions: read-out: IC50, glycogen phosphorylase b; cited from earlier work
[7] = tested on: casein kinase IIalpha (CK2α); conditions: cited from earlier work
[8] = tested on: A549 cells; assay: Cell survival; assay type: cell-based, human; conditions: up to 25 μM (SU 3 to 25 μM), over 30 h
How it was run: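 Human A549 cells cultured with test compound across a concentration series. Dye-labelled cells imaged in real time, and percent survival calculated. Mean ± SD of three survival profiles.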

[9] = target: T2, RNase L in human A549 cells (Homo sapiens, UniProt Q05823); assay: rRNA cleavage after pIC transfection in A549 cells; assay type: cell-based
T2 sequence (Q05823 1-741): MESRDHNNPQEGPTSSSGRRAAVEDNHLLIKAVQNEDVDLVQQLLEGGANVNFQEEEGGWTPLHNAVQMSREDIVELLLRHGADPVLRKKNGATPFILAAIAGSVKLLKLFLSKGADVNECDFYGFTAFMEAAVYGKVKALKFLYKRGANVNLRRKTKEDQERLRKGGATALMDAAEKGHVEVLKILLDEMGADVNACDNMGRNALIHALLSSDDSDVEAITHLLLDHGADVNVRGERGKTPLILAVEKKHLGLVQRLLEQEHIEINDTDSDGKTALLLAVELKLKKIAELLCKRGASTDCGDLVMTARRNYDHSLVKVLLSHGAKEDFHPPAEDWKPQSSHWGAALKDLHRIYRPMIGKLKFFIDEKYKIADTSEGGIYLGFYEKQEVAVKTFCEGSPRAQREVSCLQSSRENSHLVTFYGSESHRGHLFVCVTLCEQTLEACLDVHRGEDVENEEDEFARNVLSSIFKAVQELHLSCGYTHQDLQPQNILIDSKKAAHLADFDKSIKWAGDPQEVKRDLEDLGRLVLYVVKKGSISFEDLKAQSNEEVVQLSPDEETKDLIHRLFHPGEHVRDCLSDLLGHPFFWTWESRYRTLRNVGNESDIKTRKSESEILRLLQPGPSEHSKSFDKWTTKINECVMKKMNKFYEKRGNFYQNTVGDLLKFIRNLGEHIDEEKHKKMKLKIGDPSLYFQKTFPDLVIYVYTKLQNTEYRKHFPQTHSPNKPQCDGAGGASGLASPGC

[10] = tested on: RNase L; conditions: cited from earlier work
[11] = target: RNase L; conditions: read-out: IC50, ribonuclease activity of RNase L in vitro; cited from earlier work

Chain of murine IRE1 (Q9EQY0 21-977): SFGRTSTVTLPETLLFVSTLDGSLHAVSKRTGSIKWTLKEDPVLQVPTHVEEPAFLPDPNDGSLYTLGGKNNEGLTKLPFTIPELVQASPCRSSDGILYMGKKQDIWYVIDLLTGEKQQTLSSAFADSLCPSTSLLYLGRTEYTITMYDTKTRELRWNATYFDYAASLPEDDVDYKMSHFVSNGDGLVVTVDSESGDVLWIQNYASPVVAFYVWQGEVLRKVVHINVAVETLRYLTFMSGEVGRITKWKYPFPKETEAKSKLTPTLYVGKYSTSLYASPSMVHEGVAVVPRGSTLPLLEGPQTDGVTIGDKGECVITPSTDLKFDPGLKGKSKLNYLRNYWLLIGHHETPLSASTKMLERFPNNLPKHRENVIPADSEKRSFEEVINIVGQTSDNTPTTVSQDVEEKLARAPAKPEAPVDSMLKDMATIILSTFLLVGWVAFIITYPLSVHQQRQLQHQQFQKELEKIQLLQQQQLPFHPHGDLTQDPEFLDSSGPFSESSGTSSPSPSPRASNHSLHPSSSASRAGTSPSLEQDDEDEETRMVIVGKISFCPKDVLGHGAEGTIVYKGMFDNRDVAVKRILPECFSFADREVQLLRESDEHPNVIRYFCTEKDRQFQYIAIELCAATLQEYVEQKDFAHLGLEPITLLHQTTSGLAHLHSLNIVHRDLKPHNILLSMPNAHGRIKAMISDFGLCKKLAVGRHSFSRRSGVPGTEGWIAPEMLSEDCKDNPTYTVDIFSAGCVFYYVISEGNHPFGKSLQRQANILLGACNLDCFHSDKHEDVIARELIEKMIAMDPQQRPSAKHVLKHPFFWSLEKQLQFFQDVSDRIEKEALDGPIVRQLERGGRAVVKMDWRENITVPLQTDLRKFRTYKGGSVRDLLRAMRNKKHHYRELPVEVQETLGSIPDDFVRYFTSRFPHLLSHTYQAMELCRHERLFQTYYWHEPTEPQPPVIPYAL
Chain of Human CK2a (P68400 whole entry): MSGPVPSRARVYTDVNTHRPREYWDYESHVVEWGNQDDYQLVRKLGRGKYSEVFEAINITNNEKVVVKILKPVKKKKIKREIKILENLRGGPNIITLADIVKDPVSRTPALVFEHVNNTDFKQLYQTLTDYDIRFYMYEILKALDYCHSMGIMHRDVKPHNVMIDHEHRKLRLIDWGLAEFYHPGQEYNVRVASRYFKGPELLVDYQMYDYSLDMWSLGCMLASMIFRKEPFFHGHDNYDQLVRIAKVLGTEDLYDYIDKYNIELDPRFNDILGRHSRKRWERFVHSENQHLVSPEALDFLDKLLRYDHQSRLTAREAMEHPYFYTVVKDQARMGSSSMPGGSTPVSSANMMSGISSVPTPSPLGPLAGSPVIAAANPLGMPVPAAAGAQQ

Nc1ccc2ccc3c(N)ccc4ccc1c2c43 [1,6-diaminopyrene]
Effect on IRE1 ribonuclease activity ([1]; Fig. 2): ineffective at complete inhibition | Effect on RNase L ribonuclease activity ([2]; Fig. 2): ineffective at complete inhibition

Nc1ncnc2c1ncn2[C@@H]1O[C@H](COP(=O)(O)OP(=O)(O)OP(=O)(O)O)[C@@H](O)[C@H]1O [ATP]
Thermal stabilization of purified RNase L by ligand on its own [3]: pronounced stabilization | ΔTm of RNase L ([3]; named ligand(s) vs RNase L alone, SI Fig. S7, listed as ATP/MgCl2): 6 ± 0.2 °C

O=c1oc2c(O)c(O)cc3c(=O)oc4c(O)c(O)cc1c4c23 [EA, ellagic acid]
IC50 [1]: 270.6 ± 0.1 nM | IC50 ([2]; IC50, RNase L ribonuclease activity, 10-point dose–response, commercially sourced fresh powder, Fig. 1C, mean ± SEM of four curves): 73.5 ± 0.2 nM | IC50 [4]: 419 nM | Competitive displacement of BODIPY-ATP from RNase L [5]: neither EA nor VAL could competitively displace | IC50 [6]: 3200 nM | Potency of casein kinase II inhibition [7]: 20 nM | IC50 ([7]; read-out: IC50, casein kinase IIalpha (CK2α)): 40 nM | Cytotoxicity [8]: not cytotoxic | Decrease in potency in cells relative to in vitro against porcine RNase L ([9]; A549 and L929 cell lines): ~1,000 fold | pIC-induced RNA cleavage pattern ([9]; A549 cells, 3 h preincubation, 12 ng/mL pIC for 2 h): progressively reduced in a concentration-dependent manner

CCN(CC)CCNC(=O)c1c(C)[nH]c(/C=C2\C(=O)Nc3ccc(F)cc32)c1C [sunitinib]
Concentration required for the repression of RNase L cleavage activity ([10]; in cells): ~5 µM | IC50 ([10]; read-out: IC50, antiviral function of RNase L in cells): 1000 nM | IC50 [11]: 1400 nM | Cytotoxicity [8]: considerable cytotoxicity
